From ChEMBL document CHEMBL1157051, “New dioxazole derivatives: Synthesis and effects on the growth of Entamoeba histolytica and Giardia intestinalis” (Eur J Med Chem, 2010)
Values after ≈ are worked out from the molar mass of the structure shown.

Columns and labels:
Vero = assay: Cytotoxicity against african green monkey Vero cells after 72 hrs by SRB assay; assay type: cell-based; conditions: Chlorocebus sabaeus
Summary of the method: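 Vero (ATCC CCL-81) at 10⁵ cells/mL in Eagle's MEM with heat-inactivated FBS and 1 mM sodium pyruvate. Samples at maximum final concentration […]; 0.05% DMSO negative control. 72 h at 37 °C, 5% CO₂. Viability by sulphorhodamine B assay; cytotoxic defined as IC50 below the 180 cutoff.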

Entamoeba histolytica = assay: Antiamoebic activity against Entamoeba histolytica HM-1:IMSS trophozoites after 72 hrs by microdilution technique; assay type: functional, organism-based
Summary of the method: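 HM1:IMSS trophozoites in TYIS-33 medium, detached by chilling on ice; 1.7 × 10⁴ organisms/well. Samples in DMSO (final ≤0.1%), diluted in medium. Plates gassed with nitrogen 10 min, incubated 37 °C for 72 h. Washed in warm 0.9% NaCl, methanol-fixed, eosin-stained, dye released with 0.1 N NaOH, OD 490 nm. IC50 from linear regression of % inhibition vs log dose; triplicate.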

Giardia intestinalis = assay: Antigiardial activity against Giardia intestinalis Thai trophozoites after 24 hrs by inverted microscopic analysis; assay type: functional; conditions: Giardia duodenalis
[1] = Safety index, ratio of IC50 for african green monkey Vero cells to IC50 for Entamoeba histolytica HM-1:IMSS; assay type: toxicity, cell-based; conditions: read-out: Ratio IC50

IC50 (Entamoeba histolytica)	MIC (Giardia intestinalis)	SMILES	IC50 (Vero)	selectivity ratio [1]
9.97 µM	5.65 µM (≈ 1.56 µg/mL)	O=[N+]([O-])c1ccc(C2=NOC(c3ccccc3)O2)s1 (stereo not given)	< 180 µM	
1.8 µM	> 1500 µM	COc1ccc(C2ON=C(c3ccc(C)cc3)O2)cc1 (stereo not given)	> 180 µM	> 100
2.64 µM	5.33 µM (≈ 1.56 µg/mL)	O=[N+]([O-])c1ccc(C2=NOC(c3ccccc3O)O2)s1 (stereo not given)	< 180 µM	
7.3 µM	> 1500 µM	Cc1ccc(C2=NOC(C)(c3ccc(Cl)cc3)O2)cc1 (stereo not given)		
1.8 µM	> 1500 µM	Cc1ccc(C2=NOC(C)(c3ccccc3)O2)cc1 (stereo not given)	> 180 µM	> 100
1.6 µM	20.4 µM (≈ 6.25 µg/mL)	COc1ccc(C2ON=C(c3ccc([N+](=O)[O-])s3)O2)cc1 (stereo not given)	< 180 µM	
3.77 µM	10.8 µM (≈ 3.13 µg/mL)	CC1(c2ccccc2)ON=C(c2ccc([N+](=O)[O-])s2)O1 (stereo not given)	< 180 µM	
6.1 µM	4.55 µM (≈ 1.48 µg/mL)	CC1(c2ccc(Cl)cc2)ON=C(c2ccc([N+](=O)[O-])s2)O1 (stereo not given)	< 180 µM	
7.82 µM	> 1500 µM	Cc1ccc(C2=NOC(c3ccccc3)O2)cc1 (stereo not given)		
8.61 µM	> 1500 µM	Cc1ccc(C2=NOC(c3ccccc3O)O2)cc1 (stereo not given)		
	14.6 µM (≈ 2.5 µg/mL)	Cc1ncc([N+](=O)[O-])n1CCO [METRONIDAZOLE]		
